According to ChEMBL document CHEMBL3286272, “Synthesis, biological, and biophysical studies of DAG-indololactones designed as selective activators of RasGRP” (Bioorg Med Chem, 2014):
Active and inactive are the calls of the source. The calls are words filed in the database; no cut-off is given here.

How the values were obtained:
[1] = molecular target: T1, Ras guanyl-releasing protein 3 (Homo sapiens) (UniProt Q8IV61); experiment: Activation of RasGRP3 in human Ramos cells assessed as ERK1/2 phosphorylation at 10000 nM after 30 mins by Western blot analysis; type: cell-based
T1 sequence (whole entry): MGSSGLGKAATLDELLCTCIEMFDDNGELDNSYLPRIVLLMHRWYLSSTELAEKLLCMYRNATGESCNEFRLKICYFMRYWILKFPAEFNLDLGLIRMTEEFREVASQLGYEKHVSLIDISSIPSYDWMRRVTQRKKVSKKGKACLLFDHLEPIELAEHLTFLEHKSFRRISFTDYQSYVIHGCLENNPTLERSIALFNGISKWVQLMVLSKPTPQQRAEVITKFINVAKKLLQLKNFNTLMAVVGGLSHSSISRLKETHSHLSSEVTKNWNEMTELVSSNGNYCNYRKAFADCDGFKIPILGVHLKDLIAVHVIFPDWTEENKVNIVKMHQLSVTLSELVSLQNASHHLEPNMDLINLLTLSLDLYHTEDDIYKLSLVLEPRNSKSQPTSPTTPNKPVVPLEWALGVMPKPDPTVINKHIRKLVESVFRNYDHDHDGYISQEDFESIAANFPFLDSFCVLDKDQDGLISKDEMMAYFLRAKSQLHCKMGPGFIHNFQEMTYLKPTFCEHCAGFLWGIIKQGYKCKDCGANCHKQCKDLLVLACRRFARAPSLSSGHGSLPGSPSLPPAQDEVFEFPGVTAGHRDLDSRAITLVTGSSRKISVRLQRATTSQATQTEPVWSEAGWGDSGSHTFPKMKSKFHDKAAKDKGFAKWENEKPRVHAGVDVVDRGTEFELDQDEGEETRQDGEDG
Method in brief: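 Ramos cells in RPMI-1640 with 10% FBS and 1% L-glutamine, plated at 300,000 cells/ml, were exposed after 24 h to 0.01, 0.1, 1 and 10 μM compound for 30 min. Lysates were made in PBS with 0.5% Triton X-100 and sonicated. 7.5 μg protein was run on 10% Tris-glycine gels, blotted to nitrocellulose, probed overnight with phospho-specific primary antibodies and detected by ECL.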

[2] = molecular target: T2, Protein kinase C epsilon type (Homo sapiens, UniProt Q02156); experiment: Displacement of [3H]PDBu from recombinant human PKC-epsilon after 5 mins by scintillation counting analysis in presence of phosphatidylserine
T2 sequence (Q02156 whole entry): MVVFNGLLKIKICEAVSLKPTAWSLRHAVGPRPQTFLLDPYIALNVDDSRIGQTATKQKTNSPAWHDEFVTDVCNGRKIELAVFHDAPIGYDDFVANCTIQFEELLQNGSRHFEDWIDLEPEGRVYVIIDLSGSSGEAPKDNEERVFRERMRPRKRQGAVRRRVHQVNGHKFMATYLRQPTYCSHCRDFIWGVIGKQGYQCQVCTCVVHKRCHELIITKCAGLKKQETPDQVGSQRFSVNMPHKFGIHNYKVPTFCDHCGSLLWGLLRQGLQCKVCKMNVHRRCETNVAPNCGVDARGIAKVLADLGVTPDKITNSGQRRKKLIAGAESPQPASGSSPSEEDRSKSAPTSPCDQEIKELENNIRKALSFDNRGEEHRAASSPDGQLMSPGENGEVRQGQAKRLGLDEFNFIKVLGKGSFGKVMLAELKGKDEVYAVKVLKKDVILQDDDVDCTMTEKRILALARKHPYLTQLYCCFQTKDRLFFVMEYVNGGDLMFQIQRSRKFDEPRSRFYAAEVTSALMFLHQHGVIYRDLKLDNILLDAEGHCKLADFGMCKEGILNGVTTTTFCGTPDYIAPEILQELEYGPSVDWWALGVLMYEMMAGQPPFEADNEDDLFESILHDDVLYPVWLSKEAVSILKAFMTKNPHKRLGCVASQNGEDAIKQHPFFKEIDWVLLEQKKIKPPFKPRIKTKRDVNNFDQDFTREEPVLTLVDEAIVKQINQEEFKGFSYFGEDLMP
Method in brief: (§1)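 [3H]PDBu binding competition with 100 μg/ml phosphatidylserine present; PKCα and RasGRP1-C1 assayed at 37°C for stability. Values are mean ± SEM of triplicate independent experiments.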

Homo sapiens [3] = species: Homo sapiens; experiment: Selectivity ratio of Ki for recombinant human PKC-epsilon to Ki for recombinant human GFP-tagged RasGRP3
[4] = molecular target: Protein kinase C alpha type (Homo sapiens, UniProt P17252); experiment: Displacement of [3H]PDBu from recombinant human PKC-alpha after 5 mins by scintillation counting analysis in presence of phosphatidylserine; method in brief: as §1
Homo sapiens [5] = species: Homo sapiens; experiment: Selectivity ratio of Ki for recombinant human PKC-epsilon to Ki for recombinant RasGRP1 C1 domain (unknown origin)
[6] = molecular target: Protein kinase C delta type (Homo sapiens) (UniProt Q05655); experiment: Binding affinity to recombinant human GFP-tagged PKC-delta expressed in human LNCAP cells assessed as induction of protein translocation from plasma membrane to internal membrane at 10000 nM after 2 to 10 mins by confocal microscopic analysis; type: cell-based
Protein kinase C delta type (Homo sapiens), sequence (Q05655 whole entry, looked up): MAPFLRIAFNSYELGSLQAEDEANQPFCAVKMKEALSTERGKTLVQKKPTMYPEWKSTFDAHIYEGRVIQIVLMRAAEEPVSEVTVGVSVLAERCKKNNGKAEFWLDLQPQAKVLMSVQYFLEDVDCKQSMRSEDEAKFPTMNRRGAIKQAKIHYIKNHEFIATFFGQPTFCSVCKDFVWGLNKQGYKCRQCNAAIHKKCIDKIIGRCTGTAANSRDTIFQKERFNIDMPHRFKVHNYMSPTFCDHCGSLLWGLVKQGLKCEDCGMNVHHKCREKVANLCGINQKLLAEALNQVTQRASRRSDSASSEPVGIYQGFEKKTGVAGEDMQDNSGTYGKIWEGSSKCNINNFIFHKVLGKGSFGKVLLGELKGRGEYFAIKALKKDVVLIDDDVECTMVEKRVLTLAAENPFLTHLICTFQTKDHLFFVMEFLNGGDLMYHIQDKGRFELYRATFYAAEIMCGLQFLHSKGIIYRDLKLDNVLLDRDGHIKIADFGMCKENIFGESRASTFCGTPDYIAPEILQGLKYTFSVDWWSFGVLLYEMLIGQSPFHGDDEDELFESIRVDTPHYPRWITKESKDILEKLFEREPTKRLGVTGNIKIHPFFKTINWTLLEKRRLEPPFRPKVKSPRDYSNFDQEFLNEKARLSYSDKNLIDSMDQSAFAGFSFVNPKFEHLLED
Method in brief: (§2)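 LNCaP cells were transiently transfected with human GFP-PKCδ or GFP-RasGRP3 and imaged 24 h later by live confocal microscopy (488 nm excitation) every 30 s for 30 min after 10 μM ligand. Distribution was assessed from representative images. n = 3–6.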

[7] = Binding affinity to 9:1 DMPG/DMPC giant vesicle at 6.05 uM by fluorescence emission spectra analysis; conditions: in the assay text read “9:1 DMPC/DMPG” for “9:1 DMPG/DMPC”
Method in brief: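 Intrinsic 1-methylindole emission of 6.05 μM compound in Tris/sucrose/KCl buffer pH 7.4 was recorded at 27°C while titrating with DMPC/DMPG giant vesicles (5–30 μL), with excitation at each compound's own wavelength. Vesicle light scattering was under 5% of the signal.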

[8] = molecular target: T1, Ras guanyl-releasing protein 3 (Homo sapiens); experiment: Binding affinity to recombinant human GFP-tagged RasGRP3 expressed in human LNCAP cells assessed as induction of protein translocation from plasma membrane to internal membrane at 10000 nM after 2 to 10 mins by confocal microscopic analysis; type: cell-based; method in brief: as §2
Lipid bilayer = experiment: Binding affinity to NBD-PE embedded 9:1 DMPC/DMPG giant vesicle at 6.05 uM by FRET analysis
Method in brief: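 Giant vesicles containing NBD-PE (100:1 phospholipid:fluorophore) were mixed with 6.05 μM compound from DMSO stock in Tris/sucrose/KCl buffer pH 7.4. NBD-PE emission was recorded after excitation at 330–370 nm, the indole excitation range. Triton addition served as the disruption control.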

[9] = molecular target: Protein kinase C delta type (Homo sapiens) (UniProt Q05655); experiment: Activation of PKC-delta in HEK293 cells overexpressing RasGRP3 assessed as protein phosphorylation at S299 at 0.1 to 30 uM after 30 mins by Western blot analysis; type: cell-based
[10] = molecular target: T3, Ras guanyl-releasing protein 3 (Homo sapiens, UniProt Q8IV61); experiment: Displacement of [3H]PDBu from recombinant human GFP-tagged RasGRP3 expressed in Escherichia coli BL21 after 5 mins by scintillation counting analysis in presence of phosphatidylserine
T3 sequence (Q8IV61 whole entry): T1 sequence (whole entry)
Method in brief: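 Competition for [3H]PDBu binding to RasGRP3 with 100 μg/ml phosphatidylserine present, run at 18°C to optimize stability. Values are mean ± SEM of triplicate independent experiments.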

| Activity [1] | Ki [2] | Ratio Ki (Homo sapiens [3]) | Ki [4] | Ratio Ki (Homo sapiens [5]) | Activity [6] | Activity [7] | Activity [8] | Activity (Lipid bilayer) | Activity [9] | Ki [10] | SMILES |
| --- | --- | --- | --- | --- | --- | --- | --- | --- | --- | --- | --- |
| Active | 8.08 nM | 6.6 | 7.5 nM | 9.3 | Active | Active | Active | Active | Active | 1.22 nM | CCCC(CCC)C(=O)OCC1(CO)C/C(=C\c2ccc3ccn(C)c3c2)C(=O)O1 (centres undefined) |
| Active | 14.6 nM | 9 | 17.8 nM | 9.4 | Active | Active | Active | – | Active | 1.63 nM | CCCC(CCC)C(=O)OCC1(CO)C/C(=C\c2cccc3c2ccn3C)C(=O)O1 (centres undefined) |
| Active | 11.7 nM | 11 | 12.9 nM | 17 | Active | inactive | Active | Active | Active | 1.12 nM | CCCC(CCC)C(=O)OCC1(CO)C/C(=C\c2cccc3ccn(C)c23)C(=O)O1 (centres undefined) |
| Active | 2.17 nM | 6.4 | 8.25 nM | 5.3 | Active | inactive | Active | Active | Active | 0.34 nM | CCCC(CCC)C(=O)OCC1(CO)C/C(=C\c2ccc3c(ccn3C)c2)C(=O)O1 (centres undefined) |
| Active | 21.1 nM | 64 | 16.2 nM | 84 | Active | inactive | Active | inactive | Active | 0.33 nM | CCCC(CCC)C(=O)OCC1(CO)C/C(=C\c2cn(C)c3ccccc23)C(=O)O1 (centres undefined) |
